p-CIP stab down: compounds decreasing mouse p/CIP protein stability; Q05BA5; F442A p/CIP-EGFP cells, EGFP fluorescence, 16 h; decrease of EGFP signal, % at 10 µM; 290,000 tested, 0.01% active;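 active = EGFP signal decrease of at least 30% at 10 µM or well 3 SD below plate mean, unless failing retest; inactive = the rest, including hits failing retest or dose response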
UPR XBP1 act: adaptive UPR (XBP1) activation | CHO-XBP1 luciferase reporter, IRE1-XBP1 UPR activation, luminescence; percent of tunicamycin response, DMSO as zero | AID 463104 | 330,000 tested, 0.33% active | activation, % at 20 µM;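 active = versus positive control, 20 µM dose yields 30% or more activation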;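 note: 100% = tunicamycin at 10 µg/mL and 0% = DMSO only wells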
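Material: CHO cell line with stable XBP1 luciferase reporter; schedule: 16-18 h cell attachment at 37 °C, then 6 h compound exposure; signal: glow luminescence from Steady-Glo reagent; medium: serum-containing F12 medium, 10% FBS; benchmarks: tunicamycin 10 µg/mL and vehicle-only wells; read-out: percent activation relative to tunicamycin reference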
UPR CHOP act: apoptotic UPR (CHOP) activation; AID 449763; CHO-CHOP luciferase reporter, luminescence; percent of tunicamycin response over DMSO baseline; activation, % at 10 µM; 330,000 tested, 0.34% active;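 active = at 10 µM dose, activation of 40% or more, normalized to positive control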;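 note: 100% = tunicamycin at 10 µg/mL and 0% = DMSO alone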
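Dosing – one dose, 10 µM in 0.5% DMSO · System – CHO-CHOP cells, stable luciferase reporter of PERK-eIF2a-CHOP signalling · Input – 500 cells/well · Control set – tunicamycin 10 µg/mL final as positive, DMSO-only wells as negative · Timing – 6 h compound treatment, 37 °C · Measure – % activation vs tunicamycin · Technique – luminescence read with Steady-Glo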
Dynein transport: blocks dynein driven cargo transport along microtubules. 3617.4 mouse cells, GR-EGFP nuclear translocation imaging; test concentration mostly 20 µM; stimulated with dexamethasone, 1 µM; active compounds read low. z-score, hits read low. 220,000 tested, 0.47% active. AID 1381;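 active = plate z-score of nuclear minus cytoplasmic receptor signal below a set negative limit, without overly bright fluorescence or cell loss, cut at about -3.5 in these data, passing the limit was not always enough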;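 note: z-score of nuclear minus cytoplasmic ring GR-EGFP intensity difference per well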
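Medium: Induction medium lacking tetracycline, stripped serum | Probe or stimulus: 1.0 µM final dexamethasone stimulus | Schedule: 48 h induction, then 1 h compound, then 30 min agonist, 37 °C | Signal: Automated 10x imaging of fixed Hoechst-stained cells | Evaluation: Per-cell GR-EGFP intensity, nucleus versus surrounding cytoplasmic ring, well-averaged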
Beta2AR agonist: agonists of human beta-2 adrenergic receptor inducing internalization. Am2.2-beta2AR cells, FAP receptor internalization, flow cytometry. P07550. 340,000 tested, 0.43% active. response, % (test concentration not listed);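 active = response above a set limit, near 3 SD of response in nonfluorescent compounds, cut at about 42% in these data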
CHOP inh: blocks CHOP induction under ER stress; CHO-K1 CHOP-promoter luciferase, tunicamycin-induced, 15-18 h; inhibition, % at 10 µM; 220,000 tested, 3.8% active;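 active = compounds that reduced the stress-induced luciferase reporter signal by more than about 70% of percent inhibition, limit read from the data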;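 note: 0% = tunicamycin plus vehicle and 100% = wells without tunicamycin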
Dynein confirm: dynein cargo transport inhibition, confirmation; shares compounds with Dynein transport; 3617.4 GR-EGFP nuclear translocation imaging, dexamethasone-induced; calls only at 20 µM; 1,000 tested, 69% active;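 active = inhibition of receptor movement into the nucleus at or above a set limit in both runs, with normal cell brightness and cell count; inconclusive = limit reached in only one run, brightness and count normal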;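 note: dexamethasone at 1 µM final in well for 30 min; nuclear minus cytoplasmic GR-EGFP mean intensity difference in channel 2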
CHOP confirm: confirmation of CHOP induction inhibitors. shares compounds with CHOP inh. CHO-CHOP promoter luciferase reporter, tunicamycin-induced, luminescence. inhibition, % at 10 µM. 2,100 tested, 45% active;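 active = mean of three repeat readings of reporter signal inhibition above a set limit, cut at about 70% in these data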;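 note: 0% = tunicamycin plus vehicle and 100% = wells lacking tunicamycin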
The depositor's hits bear a star; ! = a repeat was not active. Shown is part of a subset that was picked to be rich in hits.

Screening O=C(c1nnsc1S(=O)c1ccc(Cl)cc1)N1CCOCC1 (stereo unspecified) returned p-CIP stab down 0, UPR XBP1 act -10, UPR CHOP act -10, Dynein transport -4.8*, Beta2AR agonist 29, CHOP inh 107*, Dynein confirm active and CHOP confirm 54.
Screening COc1cccc(-c2ccc(NC(=O)C3CCCN(Cc4cnc(C)s4)C3)cc2)c1 (stereo unspecified) returned p-CIP stab down -10, UPR XBP1 act -5, UPR CHOP act 2 and Beta2AR agonist 3.
`CN(c1ccccc1)c1ccc(/C=C/[N+](=O)[O-])cc1` gave p-CIP stab down -7, Dynein transport -3.6*, Beta2AR agonist 88*, CHOP inh 110*, Dynein confirm inactive and CHOP confirm -96.
Cc1ccc(S(=O)(=O)N[C@@H](Cc2ccccc2)C(=O)CCl)cc1 was read as p-CIP stab down 1, UPR XBP1 act -5, UPR CHOP act 8, Dynein transport -4.5*, Beta2AR agonist 53*, CHOP inh 108*!, Dynein confirm inactive and CHOP confirm -261.
For O=[N+]([O-])c1ccc(S(=O)(=O)CC(CN2CCCCC2)N2CCCCC2)cc1 (stereo unspecified) the results were p-CIP stab down -5, UPR XBP1 act -11, UPR CHOP act 19, Dynein transport -4.1, Beta2AR agonist 13, CHOP inh 105*, Dynein confirm active and CHOP confirm 95*.
For O=C(NCCNC(=O)c1cc(OCC(F)(F)F)ccc1OCC(F)(F)F)Nc1cccc(C(F)(F)F)c1 the results were p-CIP stab down -9, UPR XBP1 act -5, UPR CHOP act 4, Dynein transport 0.2, Beta2AR agonist -4, CHOP inh 104* and CHOP confirm 101*.
`NC(=S)N=Nc1c(O)n(CCCl)c2ccc(Br)cc12` gave p-CIP stab down 1, UPR XBP1 act 8, UPR CHOP act 1, Dynein transport -0.67, Beta2AR agonist -11 and CHOP inh -37.
`O=C(NCC(c1cccs1)N1CCOCC1)c1cc2ccccc2o1` (stereo unspecified) gave p-CIP stab down -7, UPR XBP1 act -1, UPR CHOP act 0, Dynein transport 1.6, Beta2AR agonist -9 and CHOP inh -10.
`COc1ccc2c(c1)c1ccc3c(c1n2C)C(=O)C=CC3=O` gave p-CIP stab down -44, UPR XBP1 act -11, UPR CHOP act -2, Dynein transport -5.8*, Beta2AR agonist 96*, CHOP inh 104*, Dynein confirm active and CHOP confirm 41.
CCCc1ccc(Oc2cn[nH]c2-c2ccc(O)cc2O)cc1 was read as p-CIP stab down 8, UPR XBP1 act 3, UPR CHOP act -1, Dynein transport -0.8, Beta2AR agonist 2, CHOP inh 108* and CHOP confirm 120*.
Screening S=C1NCN(Cc2ccco2)CN1Cc1ccco1 returned p-CIP stab down -11, UPR XBP1 act -1, UPR CHOP act 0, Dynein transport -0.28, Beta2AR agonist 6 and CHOP inh 0.
Screening N=c1n(Cc2ccccc2)c2ccccc2n1CC(O)COc1ccc(Cl)cc1Cl (stereo unspecified) returned p-CIP stab down -20, UPR XBP1 act 3, UPR CHOP act 24, Dynein transport -3.8*, Beta2AR agonist 29, CHOP inh 109*, Dynein confirm inactive and CHOP confirm 92*.
Screening COc1ccc(-n2ncc3c2CC(C)(C)CC3NC(=O)c2cn[nH]c2)cc1 (stereo unspecified) returned p-CIP stab down -10, UPR XBP1 act -2, UPR CHOP act 0 and Beta2AR agonist -2.
`Cc1ccc(S(=O)(=O)Nc2c(O)c3ccccc3oc2=O)cc1C` gave p-CIP stab down 0, UPR XBP1 act -3, UPR CHOP act -1 and Beta2AR agonist 16.
